From ChEMBL document CHEMBL2057168, “(1aR,5aR)1a,3,5,5a-Tetrahydro-1H-2,3-diaza-cyclopropa[a]pentalene-4-carboxylic acid (MK-1903): a potent GPR109a agonist that lowers free fatty acids in humans” (J Med Chem, 2012)
Calls of active or inactive are those of the source. No cut-off for these calls is given here.

Columns and labels:
[1] = AUC (0 to 24 hrs) in human at titreated po dose administered from day 1 to 4 followed by 200 mg, po QD administered up to day 11 measured on day 11; format: ADME, organism-based; parameters: time < 24 hr, dose 200 mg, route oral; conditions: plasma
Outline: (§1)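 Double-blind, placebo-controlled, randomized dose-escalation study in healthy male volunteers, six cohorts of eight (six active, two placebo). Oral dose on day 1, two-day washout, then dosing days 4–11; the 200 mg qd cohort was titrated over days 1–4. Venous blood taken predose and at 0.5–12 h on days 1, 4 and 11; plasma drug measured. τ 12 h (bid), 24 h (qd), 8 h (tid), 6 h (qid).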

Homo sapiens = assay: Antidyslipidemic activity in human assessed as decrease in free fatty acid level 175 mg, po QID administered on day 1 followed by 2-days wash out period after which dosing continued up to day 11 measured on day 4 and 11; format: functional, organism-based
Outline: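 Healthy male volunteers in a randomized, double-blind, placebo-controlled multiple-dose study, six active and two placebo subjects per cohort. Oral dosing on day 1, two-day washout, then days 4–11, with titration over days 1–4 for the qd arm.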

[2] = Cmax in human at 175 mg, po QID administered on day 1 followed by 2-days wash out period after which dosing continued up to day 11 measured on day 11; format: ADME, organism-based; parameters: dose 175 mg, route oral; conditions: in vivo
Outline: (§2)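 Healthy male volunteers took part in a double-blind, randomized, placebo-controlled dose-escalation study, with cohorts of 8 (6 on drug, 2 on placebo). Each subject got an oral dose on day 1, then a 2-day washout, then dosing on days 4–11. The 200 mg qd group was titrated over days 1–4. Venous plasma was sampled predose and 0.5–12 h postdose on days 1, 4 and 11, and predose on days 5–10 for troughs.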

[3] = Volume of distribution in Sprague-Dawley rat at 2 mg/kg, iv; format: ADME, organism-based; parameters: dose 2 mg/kg, route intravenous; conditions: in vivo
Outline: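 Male Sprague–Dawley rats dosed iv at 2 mg/kg in 80% PEG400/20% phosphate buffered saline. Jugular vein blood was serially sampled over 24 h, and plasma was prepared from sodium heparin blood. Plasma was analysed by HPLC/MS/MS (LLOQ 1 ng/mL, ULOQ 2000 ng/mL).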

[4] = Tmax in human at 150 mg, po TID administered on day 1 followed by 2-days wash out period after which dosing continued up to day 11 measured on day 11; format: ADME, organism-based; conditions: in vivo
Outline: (§3)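 Double-blind, placebo-controlled, randomized multiple oral dose study in healthy male volunteers (cohorts of eight; six active, two placebo). Dose given on day 1, then a two-day washout, then dosing days 4–11; for the QD arm, subjects were titrated over days 1–4. Venous plasma sampled predose and 0.5, 1, 1.5, 2, 4, 6, 8, 10, 12 h postdose on days 1, 4 and 11. Tmax reported as median (min–max).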

[5] = Oral bioavailability in Sprague-Dawley rat at 10 mg/kg; format: ADME, organism-based; conditions: in vivo
Outline: (§4)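 Male Sprague-Dawley rats were dosed at 10 mg/kg po or 2 mg/kg iv in 80% PEG400/20% phosphate-buffered saline, fasted overnight before the oral dose. Jugular blood was sampled serially from 0.25 to 21 h over 24 h, and heparinized plasma was prepared. Drug was assayed by HPLC/MS/MS (quantitation range 1–2000 ng/mL).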

[6] = Apparent half life in human at 150 mg, po TID administered on day 1 followed by 2-day wash out period after which dosing continued up to day 11 measured on day 11; format: ADME, organism-based; conditions: in vivo, read-out: t1/2(app) (converted); outline: as §1
[7] = Volume of distribution in rhesus monkey; format: ADME, organism-based, Macaca mulatta; conditions: in vivo
[8] = Tmax in human at 150 mg, po TID administered on day 1 followed by 2-days wash out period after which dosing continued up to day 11 measured on day 1; format: ADME, organism-based; conditions: in vivo; outline: as §3
[9] = Terminal half life in mouse; format: ADME, organism-based; conditions: in vivo, read-out: beta t1/2 (converted)
Cytochrome P450 3A4 = Cytochrome P450 3A4 (Homo sapiens, UniProt P08684); assay: Activity at CYP3A4; format: ADME
Chain of Cytochrome P450 3A4 (P08684 whole entry): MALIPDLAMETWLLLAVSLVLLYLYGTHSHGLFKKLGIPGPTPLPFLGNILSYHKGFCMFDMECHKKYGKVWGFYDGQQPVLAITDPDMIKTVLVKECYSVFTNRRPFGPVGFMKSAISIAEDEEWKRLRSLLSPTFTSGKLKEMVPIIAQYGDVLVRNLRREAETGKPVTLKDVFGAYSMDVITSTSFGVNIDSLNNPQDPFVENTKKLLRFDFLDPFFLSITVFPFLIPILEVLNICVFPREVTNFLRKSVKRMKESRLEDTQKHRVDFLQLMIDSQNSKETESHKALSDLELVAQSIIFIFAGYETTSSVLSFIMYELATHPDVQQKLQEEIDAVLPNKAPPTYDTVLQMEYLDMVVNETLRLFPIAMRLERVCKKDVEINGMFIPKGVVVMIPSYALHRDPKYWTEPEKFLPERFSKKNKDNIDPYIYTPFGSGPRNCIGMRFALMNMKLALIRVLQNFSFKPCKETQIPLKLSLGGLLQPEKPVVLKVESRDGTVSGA

Rattus norvegicus = assay: Antidyslipedic activity in fasted Sprague-Dawley rat assessed as decrease in free fatty acid level at 0.01 to 100 mg/kg, po by NEFA C-free fatty acid assay; format: functional; parameters: scale not given: the % may be the effect or the level left; conditions: dose mg/kg 0.01-100
Outline: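 Male Sprague-Dawley rats fasted, compound by oral gavage, serial plasma sampling after dosing for free fatty acids over a time course; vehicle-dosed control group.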

[10] = Cmin in human at 150 mg, po BID administered on day 1 followed by 2-day wash out period after which dosing continued up to day 11 measured on day 4 at 12 hrs; format: ADME, organism-based; conditions: in vivo, read-out: Cmin; outline: as §2
[11] = Plasma clearance in Sprague-Dawley rat at 2 mg/kg, iv; format: ADME, organism-based; parameters: dose 2 mg/kg, route intravenous; outline: as §4
[12] = AUC (0 to 12 hrs) in human at 150 mg, po BID administered on day 1 followed by 2-day wash out period after which dosing continued up to day 11 measured on day 11; format: ADME, organism-based; parameters: dose 150 mg, time < 12 hr, route oral; conditions: plasma; outline: as §1
Cytochrome P450 2C8 = biological target: T1, Cytochrome P450 2C8 (Homo sapiens, UniProt P10632); assay: Activity at CYP2C8; format: ADME
T1 sequence (P10632 whole entry): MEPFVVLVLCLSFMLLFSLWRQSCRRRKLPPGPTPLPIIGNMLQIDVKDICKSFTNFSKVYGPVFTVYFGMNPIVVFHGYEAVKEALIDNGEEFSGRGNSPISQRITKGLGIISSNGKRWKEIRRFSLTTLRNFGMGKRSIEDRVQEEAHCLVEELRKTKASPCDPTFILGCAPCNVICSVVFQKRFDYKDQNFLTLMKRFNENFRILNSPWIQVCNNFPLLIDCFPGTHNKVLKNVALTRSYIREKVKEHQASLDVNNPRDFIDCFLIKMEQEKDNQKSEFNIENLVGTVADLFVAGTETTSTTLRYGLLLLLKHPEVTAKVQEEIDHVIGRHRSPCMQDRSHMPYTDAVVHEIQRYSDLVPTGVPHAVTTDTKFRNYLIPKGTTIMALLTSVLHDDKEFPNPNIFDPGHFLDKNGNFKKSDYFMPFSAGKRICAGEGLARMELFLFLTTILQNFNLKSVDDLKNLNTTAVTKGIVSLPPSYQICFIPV

[13] = AUC (0 to 12 hrs) in human at 100 mg, po BID administered on day 1 followed by 2-day wash out period after which dosing continued up to day 11 measured on day 1; format: ADME, organism-based; parameters: dose 100 mg, time < 12 hr, route oral; conditions: plasma; outline: as §1
[14] = Cmin in human at titreated dose from day 1 to 4 followed by 200 mg, po QD administered up to day 11 measured on day 11 at 12 hrs; format: ADME, organism-based; conditions: in vivo, read-out: Cmin; outline: as §2
[15] = Cmin in human at 150 mg, po BID administered on day 1 followed by 2-day wash out period after which dosing continued up to day 11 measured on day 1 at 12 hrs; format: ADME, organism-based; conditions: in vivo, read-out: Cmin; outline: as §2
[16] = AUC (0 to 12 hrs) in human at 50 mg, po BID administered on day 1 followed by 2-day wash out period after which dosing continued up to day 11 measured on day 1; format: ADME, organism-based; parameters: dose 50 mg, time < 12 hr, route oral; conditions: plasma; outline: as §1
Rhesus monkey = assay: Dose normalized AUC in po dosed rhesus monkey; format: ADME, organism-based, Macaca mulatta; conditions: in vivo

## O=C(O)c1n[nH]c2c1C[C@H]1C[C@@H]21
[1]
  AUC at 24 h: 0.119 µM·h
Homo sapiens
  Activity: Active
[2]
  Cmax: 56 nM
[3]
  Vd: 0.53 L/kg
[4]
  Tmax: 1 h
[5]
  bioavailability: 83%
[6]
  half-life: 11 h
[7]
  Vd: 0.21 L/kg
[8]
  Tmax: 0.5 h
[9]
  half-life: 8.7 h
Cytochrome P450 3A4
  Activity: Not Active
Rattus norvegicus
  Activity: 90%
[10]
  concentration at 12 h: 0.241 nM
[11]
  clearance: 17 mL/min/kg
[12]
  AUC at 12 h: 0.0788 µM·h
Cytochrome P450 2C8
  Activity: Not Active
[13]
  AUC at 12 h: 0.0728 µM·h
[14]
  concentration at 12 h: 0.273 nM
[15]
  concentration at 12 h: 0.316 nM
[16]
  AUC at 12 h: 0.0294 µM·h
Rhesus monkey
  AUC/dose: 8.5 µM·kg·h/mg
